Activity calls are given as the source filed them. No cut-off for these calls is given here. Positions of bridges follow the written chain, without caps; N, C: chain ends. Non-standard residues stand in square brackets, D forms with d. Residues, ends and D or L forms follow the SMILES beside them. Chains are numbered I, II in the order given. Nle = CCCC[C@H](N)C(=O)O
Columns and labels:
[1] = biological target: T1, Neuronal acetylcholine receptor subunit alpha-7 (Homo sapiens, UniProt P36544); experiment: Negative allosteric modulation activity at alpha7 nAChR in human SH-SY5Y cells assessed as inhibition of choline induced intracellular calcium by FLIPR assay; type: cell-based
[2] = biological target: Acetylcholine-binding protein (Lymnaea stagnalis) (UniProt P58154); experiment: Displacement of [3H]-epibatidine from recombinant Lymnaea stagnalis Acetylcholine-binding protein assessed as inhibition of [3H]-epibatidine binding at 20 uM by radioligand saturation binding assay
How it was run: (§1)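 Saturation binding of [3H]-epibatidine to recombinantly expressed Ls-AChBP was run without peptide and with a fixed peptide concentration (20 μM or 40 μM, depending on the peptide). Data are means ± SEM of triplicates from three independent experiments.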

[3] = biological target: Acetylcholine-binding protein (Lymnaea stagnalis, UniProt P58154); experiment: Displacement of [3H]-epibatidine from recombinant Lymnaea stagnalis Acetylcholine-binding protein by radioligand binding assay
How it was run: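 Competition binding: peptide concentration series against [3H]-epibatidine bound to recombinantly expressed Ls-AChBP; IC50 taken from concentration–response curves of displacement. Values are means ± SEM of triplicates from three independent experiments.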

[4] = biological target: Acetylcholine-binding protein (Lymnaea stagnalis) (UniProt P58154); experiment: Displacement of [3H]-epibatidine from recombinant Lymnaea stagnalis Acetylcholine-binding protein assessed as inhibition of [3H]-epibatidine binding by radioligand saturation binding assay; details: filed as negative allosteric modulator; how it was run: as §1
[5] = biological target: T1, Neuronal acetylcholine receptor subunit alpha-7; experiment: Negative allosteric modulation activity at alpha7 nAChR in human SH-SY5Y cells assessed as fold change in inhibition of choline induced intracellular calcium by FLIPR assay relative to CTD(21-50); type: cell-based; details: filed as negative allosteric modulator
[6] = biological target: Acetylcholine-binding protein (Lymnaea stagnalis) (UniProt P58154); experiment: Displacement of [3H]-epibatidine from recombinant Lymnaea stagnalis Acetylcholine-binding protein assessed as inhibition of [3H]-epibatidine binding at 40 uM by radioligand saturation binding assay; how it was run: as §1
[7] = biological target: Acetylcholine-binding protein (Lymnaea stagnalis) (UniProt P58154); experiment: Displacement of [3H]-epibatidine from recombinant Lymnaea stagnalis Acetylcholine-binding protein assessed as fold change in inhibition of [3H]-epibatidine binding by radioligand binding assay relative to CTD(21-50); details: filed as negative allosteric modulator
How it was run: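 Competition binding: peptides displaced [3H]-epibatidine from recombinantly expressed Lymnaea stagnalis AChBP. IC50 came from concentration–response curves. The ratio is each peptide's IC50 divided by the IC50 of the CTD(21–50) reference. Data are means ± SEM of triplicates from three independent experiments.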

Chain of Acetylcholine-binding protein (Lymnaea stagnalis) (P58154 whole entry): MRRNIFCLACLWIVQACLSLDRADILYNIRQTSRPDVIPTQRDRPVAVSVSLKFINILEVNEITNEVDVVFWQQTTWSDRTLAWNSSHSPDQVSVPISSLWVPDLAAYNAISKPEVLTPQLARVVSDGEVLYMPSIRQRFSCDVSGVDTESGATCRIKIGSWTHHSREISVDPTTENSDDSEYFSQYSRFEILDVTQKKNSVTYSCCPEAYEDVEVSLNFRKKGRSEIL
T1 sequence (P36544 whole entry): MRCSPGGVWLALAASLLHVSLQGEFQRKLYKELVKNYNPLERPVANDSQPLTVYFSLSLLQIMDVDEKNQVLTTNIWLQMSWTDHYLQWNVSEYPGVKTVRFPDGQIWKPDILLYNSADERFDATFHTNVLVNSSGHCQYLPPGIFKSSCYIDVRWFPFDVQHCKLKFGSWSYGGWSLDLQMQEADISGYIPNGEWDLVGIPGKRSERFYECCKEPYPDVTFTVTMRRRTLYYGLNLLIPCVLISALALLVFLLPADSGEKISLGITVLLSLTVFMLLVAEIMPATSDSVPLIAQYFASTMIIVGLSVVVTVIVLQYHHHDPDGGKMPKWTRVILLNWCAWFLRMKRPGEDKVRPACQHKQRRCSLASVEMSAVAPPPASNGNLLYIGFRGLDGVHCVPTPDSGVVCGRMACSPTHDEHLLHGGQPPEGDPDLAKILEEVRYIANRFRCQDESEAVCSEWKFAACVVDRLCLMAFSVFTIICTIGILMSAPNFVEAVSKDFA
Chain of Acetylcholine-binding protein (P58154 whole entry): as the sequence (P58154 whole entry) above

Row | SMILES | IC50 [1] [µM] | inhibition [2] [%] | IC50 [3] [µM] | Activity [4] | fold change (FC) [5] | inhibition [6] [%] | fold change (FC) [7]
1 | CC[C@H](C)[C@@H]1NC(=O)[C@H](CC(N)=O)NC(=O)[C@H]([C@@H](C)O)NC(=O)[C@H](CCCNC(=N)N)NC(=O)[C@H](CC(=O)O)NC(=O)[C@H](CO)NC(=O)[C@@H]2CCCN2C(=O)[C@H](Cc2c[nH]c3ccccc23)NC(=O)CNC(=O)[C@H](CCCNC(=N)N)NC(=O)[C@@H](N)CSSC[C@H](N)C(=O)N[C@@H]([C@@H](C)CC)C(=O)N[C@@H]([C@@H](C)CC)C(=O)N[C@@H](CC(N)=O)C(=O)N[C@@H]([C@@H](C)O)C(=O)N[C@@H](CCCNC(=N)N)C(=O)N[C@@H](CC(=O)O)C(=O)N[C@@H](CO)C(=O)N2CCC[C@H]2C(=O)N[C@@H](Cc2c[nH]c3ccccc23)C(=O)NCC(=O)N[C@@H](CCCNC(=N)N)C(=O)N[C@H](C(=O)O)CSSC[C@@H](C(=O)O)NC(=O)[C@H]([C@@H](C)CC)NC1=O (I: H-CIINTRDSPWGRC-OH / II: H-CRGWPSDRTNIIC-OH; disulfide I:1-II:1, I:13-II:13) | 46 | – | – | – | – | – | –
2 | CC[C@H](C)[C@@H]1NC(=O)[C@H](CC(N)=O)NC(=O)[C@H]([C@@H](C)O)NC(=O)[C@H](CCCNC(=N)N)NC(=O)[C@H](CC(=O)O)NC(=O)[C@H](CO)NC(=O)[C@@H]2CCCN2C(=O)[C@H](Cc2c[nH]c3ccccc23)NC(=O)CNC(=O)[C@H](CCCNC(=N)N)NC(=O)[C@@H](N)CSSC[C@H](NC(=O)[C@H](CCC(=O)O)NC(=O)[C@H](CO)NC(=O)[C@H](CCC(=O)O)NC(=O)[C@H](CC(=O)O)NC(=O)[C@@H](N)CC(=O)O)C(=O)N[C@@H]([C@@H](C)CC)C(=O)N[C@@H]([C@@H](C)CC)C(=O)N[C@@H](CC(N)=O)C(=O)N[C@@H]([C@@H](C)O)C(=O)N[C@@H](CCCNC(=N)N)C(=O)N[C@@H](CC(=O)O)C(=O)N[C@@H](CO)C(=O)N2CCC[C@H]2C(=O)N[C@@H](Cc2c[nH]c3ccccc23)C(=O)NCC(=O)N[C@@H](CCCNC(=N)N)C(=O)N[C@H](C(=O)O)CSSC[C@@H](C(=O)N[C@@H](CCC(=O)O)C(=O)N[C@@H](CO)C(=O)N[C@@H](CCC(=O)O)C(=O)N[C@@H](CC(=O)O)C(=O)N[C@@H](CC(=O)O)C(=O)O)NC(=O)[C@H]([C@@H](C)CC)NC1=O (I: H-CRGWPSDRTNIICESEDD-OH / II: H-DDESECIINTRDSPWGRC-OH; disulfide I:1-II:6, I:13-II:18) | 35 | – | – | – | – | – | –
3 | CCCC[C@@H]1NC(=O)[C@H](CO)NC(=O)CNC(=O)[C@@H](NC(=O)[C@H](CCCC)NC(=O)[C@H](CCCNC(=N)N)NC(=O)[C@@H](N)[C@@H](C)O)CSSC[C@@H]2NC(=O)[C@H]([C@@H](C)O)NC(=O)[C@@H]3CSSC[C@@H](C(=O)N4CCC[C@H]4C(=O)NCC(=O)O)NC(=O)[C@H](CO)NC(=O)[C@H](CSSC[C@H](NC(=O)[C@H](CO)NC1=O)C(=O)N1CCC[C@H]1C(=O)N[C@@H](CCCNC(=N)N)C(=O)N[C@@H](CC(N)=O)C(=O)NCC(=O)N3)NC(=O)CNC(=O)[C@H](Cc1cnc[nH]1)NC(=O)CNC(=O)[C@H](CCCNC(=N)N)NC(=O)[C@H](CCCNC(=N)N)NC(=O)[C@H](Cc1c[nH]c3ccccc13)NC(=O)[C@H](Cc1cnc[nH]1)NC(=O)[C@H](Cc1ccc(O)cc1)NC(=O)[C@H](C(C)C)NC2=O (H-TR[Nle]CGS[Nle]SCPRNGCTCVYHWRRGHGCSCPG-OH; disulfide 4-16, 9-26, 14-28) | 0.176 | 20 | 20 | Active | – | – | –
4 | CCCC[C@@H]1N[C@@H](CO)C(=O)NCC(=O)N[C@H]2CSSC[C@@H]3NC(=O)[C@H](C(C)C)NC(=O)[C@H](Cc4ccc(O)cc4)NC(=O)[C@H](Cc4cnc[nH]4)NC(=O)[C@H](Cc4c[nH]c5ccccc45)NC(=O)[C@H](CCCNC(=N)N)NC(=O)[C@H](CCCNC(=N)N)NC(=O)CNC(=O)[C@H](Cc4cnc[nH]4)NC(=O)CNC(=O)[C@@H]4CSSC[C@H](NC(=O)[C@@H]5CCCN5C(=O)[C@H](CCCNC(=N)N)NC(=O)[C@H](CC(N)=O)NC(=O)CNC(=O)[C@H](CSSC[C@H](NC(=O)[C@@H]5CCCN5C(=O)CN)C(=O)N[C@@H](CO)C(=O)N4)NC(=O)[C@H]([C@@H](C)O)NC3=O)C(=O)N[C@@H](CSSC[C@@H](C(=O)O)NC(=O)[C@H](CCCNC(=N)N)NC(=O)[C@H]([C@@H](C)O)NC(=O)[C@H](CCCNC(=N)N)N[C@@H](CCCC)C(=O)NC2=O)C(=O)NC1=O | 0.023 | – | 10 | Active | 8 | 29 | 2
